MLL AF4-AF9 inh: MLL-AF4/AF9 protein interaction inhibition; P42568; AlphaScreen, biotin-AF4 peptide binding to FLAG-AF9; inhibition, % at 10 µM; hit rate 0.47% among 350,000; AID 651704;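 active means every replicate reaching a set inhibition limit, whatever the replicate mean, cut at about 25% in these data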
E-sel inducer: E-selectin induction on HUVECs; P16581; HUVEC E-selectin immunofluorescence imaging; normalized: neutral wells 0, TNF-alpha wells 100; activation, % at 7.58 µM; hit rate 0.37% among 260,000; AID 686992;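 active means mean E-selectin-positive cell signal at least 10% of the positive control, reached in at least 60% of replicates, without over 20% cell loss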
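System: HUVEC, human umbilical vein endothelial cells; quantity: 3,000 cells/well; buffer or medium: EGM-2 medium, gelatin-coated wells; dosing: single-point compound dose; detection: immunofluorescence imaging; evaluation: % PE-positive cells; benchmarks: TNF-alpha, DMSO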
SIRT5 block: blocks human SIRT5 desuccinylation of peptide; Q9NXA8; Purified SirT5, succinyl-peptide AMC, trypsin-coupled fluorescence; inhibition, % at 15 µM; hit rate 1.1% among 330,000; in the data active means inhibition above about 15%
Target sequence (Q9NXA8 whole entry, looked up): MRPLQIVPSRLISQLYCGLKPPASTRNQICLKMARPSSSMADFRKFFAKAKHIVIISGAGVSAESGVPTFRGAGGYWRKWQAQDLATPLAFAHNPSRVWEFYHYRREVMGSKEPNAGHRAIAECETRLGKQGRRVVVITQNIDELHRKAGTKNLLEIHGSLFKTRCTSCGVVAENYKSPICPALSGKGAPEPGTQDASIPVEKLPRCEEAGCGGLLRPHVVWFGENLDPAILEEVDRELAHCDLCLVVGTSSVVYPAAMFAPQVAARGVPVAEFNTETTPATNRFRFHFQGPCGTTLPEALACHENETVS
rRNA inh HTS: inhibitors of bacterial rRNA selective over humanized ribosomes. E. coli WT GFP vs humanized-ribosome RFP mutants, fluorescence, 24 h; active compounds read low; DMSO median 0, no signal -100. GFP signal change (wild-type ribosome), % (test concentration not listed). hit rate 1.6% among 350,000. AID 720706;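 active means significant combined selectivity score with lowered wild-type GFP, culture density cut under 30%, mutant RFP and density less affected; inactive means any of these conditions unmet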
ERAP1 HTS inh: ERAP1 (human) enzyme inhibition; hit rate 0.15% among 340,000; inhibition, % at 10.7 µM; Q9NZ08; AID 652197; recombinant ERAP1, Leu-AMC fluorescence, 60 min;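 active means mean replicate inhibition of at least 30%, or all replicates individually reaching that 30% level; inactive means mean below 30% and not every replicate reaching it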
S100A4 MyoIIA: blocks human S100A4 binding to myosin IIA peptide. P26447. S100A4/TAMRA-MyoIIA peptide fluorescence polarization. inhibition, % at 10.7 µM. hit rate 0.14% among 360,000. AID 652163;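 active means mean inhibition of at least 70% across replicates, with every replicate also reaching that level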
Target sequence (P26447 whole entry, looked up): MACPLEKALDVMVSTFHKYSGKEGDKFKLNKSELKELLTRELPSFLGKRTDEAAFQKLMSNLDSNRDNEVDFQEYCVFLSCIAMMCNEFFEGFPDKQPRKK
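Test system: S100A4 monomer protein; Medium: HEPES pH 7.2 with CaCl2, KCl, NaCl, DTT, Triton; Probe or stimulus: TAMRA-labelled myosin IIA heavy-chain peptide probe, 5 nM; Doses: one dose per compound; Times: polarization read 5 min after assay mix addition, stable 5–60 min; Benchmarks: neutral control DMSO, positive control TFP.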
Alpha interfer: AlphaScreen signal interference counter-screen hit; shares compounds with MLL AF4-AF9 inh; signal luminescence; AC50, µM (doses to about 12 µM); hit rate 45% among 530; AID 720494; cut-off not given, nearly all actives have AC50 up to about 14 µM
A number is an active result. Only some compounds are listed: those with a hit (about 3.4% of all), similar ones and a draw of the others.

Results for O=C(NCCc1ccccc1)c1ccc2c(c1)OCCO2 ?
MLL AF4-AF9 inh: inactive; E-sel inducer: inactive; SIRT5 block: inactive; ERAP1 HTS inh: inactive; S100A4 MyoIIA: inactive

How did CCOc1ccc(CCNC(=O)C2CCN(c3nnc(-n4cccc4)s3)CC2)cc1 do in these assays?
MLL AF4-AF9 inh: inactive; E-sel inducer: inactive; SIRT5 block: inactive; rRNA inh HTS: inactive; ERAP1 HTS inh: inactive; S100A4 MyoIIA: inactive

How did Oc1cccc(C(Nc2nccs2)c2ccc3cccnc3c2O)c1 (centres undefined) do in these assays?
MLL AF4-AF9 inh: 48.6; E-sel inducer: inactive; SIRT5 block: inactive; rRNA inh HTS: inactive; ERAP1 HTS inh: inactive; S100A4 MyoIIA: inactive; Alpha interfer: 3.33µM

What do the screens show for `O=C(NC1CCCCC1)C(c1cccnc1)N(C(=O)CCl)c1cccc(Cl)c1` (centres undefined)?
MLL AF4-AF9 inh: 39; SIRT5 block: inactive; rRNA inh HTS: inactive; ERAP1 HTS inh: inactive; S100A4 MyoIIA: inactive; Alpha interfer: inactive

Results for COc1ccc(C#Cc2ccc3c(c2)[C@H]2[C@H](CCN2C(=O)c2ccncc2)[C@@H](CO)N3)cc1 ?
MLL AF4-AF9 inh: 33.7; E-sel inducer: inactive; SIRT5 block: inactive; rRNA inh HTS: inactive; ERAP1 HTS inh: inactive; S100A4 MyoIIA: inactive; Alpha interfer: 12.6µM

Results for CCCC(=O)Nc1ccc2c(c1)OC[C@@H](C)N(Cc1cccc(F)c1)C[C@@H](C)[C@H](OC)CN(C)C2=O ?
MLL AF4-AF9 inh: inactive; E-sel inducer: inactive; SIRT5 block: inactive; rRNA inh HTS: inactive; ERAP1 HTS inh: inactive; S100A4 MyoIIA: inactive

How did O=C(C[C@@H]1CC[C@@H](NC(=O)Nc2ccccc2F)[C@@H](CO)O1)NCc1ccc(F)cc1 do in these assays?
MLL AF4-AF9 inh: inactive; E-sel inducer: inactive; SIRT5 block: inactive; rRNA inh HTS: inactive; ERAP1 HTS inh: inactive; S100A4 MyoIIA: inactive

How did O=C(Nc1ccc(S(=O)(=O)N2CCCC2)cc1)c1cccc(OC(F)F)c1 do in these assays?
MLL AF4-AF9 inh: inactive; SIRT5 block: inactive; rRNA inh HTS: inactive; ERAP1 HTS inh: inactive; S100A4 MyoIIA: inactive

Results for COc1cc(N(C)C)ccc1C=c1c2ccccc2n2c1cc(-c1ccccc1)[n+]2C ?
MLL AF4-AF9 inh: 84.4; E-sel inducer: 160.4; SIRT5 block: inactive; rRNA inh HTS: inactive; ERAP1 HTS inh: 39.7; S100A4 MyoIIA: inconclusive; Alpha interfer: 2.07µM

What do the screens show for `C/C=C/c1ccc(C2[C@H]3CNC[C@@H]2N3Cc2ccccc2OC)cc1` (some centres undefined)?
MLL AF4-AF9 inh: inactive; E-sel inducer: inactive; SIRT5 block: inactive; rRNA inh HTS: inactive; ERAP1 HTS inh: inactive; S100A4 MyoIIA: inactive

How did O=[N+]([O-])c1ccc(N=Nc2c(Cl)cc(O)cc2Cl)cc1 do in these assays?
MLL AF4-AF9 inh: 52; E-sel inducer: inactive; SIRT5 block: inactive; rRNA inh HTS: inactive; ERAP1 HTS inh: inactive; S100A4 MyoIIA: inactive; Alpha interfer: 14µM

Results for CCN1CCCc2cc(CN(CCN3CCOCC3)C(=S)Nc3cccc(C)c3)ccc21 ?
MLL AF4-AF9 inh: 37.1; E-sel inducer: inactive; SIRT5 block: inactive; rRNA inh HTS: inactive; ERAP1 HTS inh: inactive; S100A4 MyoIIA: inactive; Alpha interfer: inactive

Results for Cc1nn(-c2ccccc2)c(Cl)c1/C=C1\C(=O)N(C)C(=S)N1C ?
MLL AF4-AF9 inh: 40; E-sel inducer: inactive; SIRT5 block: inactive; rRNA inh HTS: inactive; ERAP1 HTS inh: inactive; S100A4 MyoIIA: inactive; Alpha interfer: inactive

Results for O=C(Nc1ccccc1[N+](=O)[O-])c1cc(S(=O)(=O)Nc2ccccn2)ccc1Cl ?
MLL AF4-AF9 inh: inactive; SIRT5 block: inactive; rRNA inh HTS: inactive; ERAP1 HTS inh: inactive; S100A4 MyoIIA: inactive

Results for C[C@@H]1CN([C@H](C)CO)S(=O)(=O)c2ccc(C#CC(C)(C)O)cc2O[C@H]1CN(C)C(=O)C1CC1 ?
E-sel inducer: inactive; rRNA inh HTS: inactive

What do the screens show for `CCN(CC)c1ccc(N=C2C(=O)Nc3ccccc32)cc1`?
MLL AF4-AF9 inh: 57; E-sel inducer: inactive; SIRT5 block: inactive; rRNA inh HTS: inactive; ERAP1 HTS inh: inactive; S100A4 MyoIIA: inactive; Alpha interfer: 12µM

High-throughput results (PubChem BioAssay)
